# ChEMBL document CHEMBL1157821, “In vitro photodynamic therapy and quantitative structure-activity relationship studies with stable synthetic near-infrared-absorbing bacteriochlorin photosensitizers” (J Med Chem, 2010)
# Assays:
# HeLa [1] = test: Cellular uptake in human HeLa cells measured per mg of protein at 20.5 uM after 24 hrs by fluorescence measurements; assay type: ADME, cell-based
# How it was run: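 HeLa in RPMI with 10% heat-inactivated FBS, 5000 cells/well, grown 24 h, then given bacteriochlorin in complete medium (DMSO ≤0.2%) for 24 h. Cells were rinsed with warm PBS and lysed in SOLVABLE, 37 °C, 2 h. Fluorescence was read at ex 402/em 730 nm against per-compound calibration curves and normalized to BCA protein, giving nmol per mg protein. Three repeats.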
# HeLa [2] = test: Photocytotoxicity against human HeLa cells after 24 hrs by MTT assay in presence of 10 J/cm2 laser; assay type: functional; settings: light or radiation study, read-out: LD50 (the source's name)
# How it was run: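 HeLa cells (5000/well) grown 24 h, then incubated 24 h with bacteriochlorin at 0.001–10 μM in complete RPMI with 10% serum (DMSO ≤0.2%). Medium replaced, then 10 J/cm2 of 732 nm laser light given (780 nm LED, 50 mW/cm2, for one compound). MTT (4 h, 562 nm) 24 h later. Survival is relative to untreated controls. LD50 in nM. Experiments done in triplicate.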
# [3] = Octanol-water partition coefficient, log P by stir-flask method; assay type: physicochemical
# How it was run: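 About 2 mL octanol and 2 mL water were pre-stirred 3 h at room temperature. Under 0.5 mg bacteriochlorin was added and stirred 24 h at 100–200 rpm, then the phases settled for 30 min. An aliquot of each phase was diluted in DMSO and the Qy(0,0) absorbance ratio (octanol/water) was taken. A phase with no detectable compound was set at A=0.001 as a bound.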
# HeLa [4] = test: Cellular uptake in human HeLa cells assessed as localization to lysosomes at 1 uM after 24 hrs by confocal fluorescence microscopy; assay type: ADME, cell-based
# How it was run: (§1)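 HeLa plated in 35 mm dishes, attached overnight, then given 1 μM bacteriochlorin in complete medium for 24 h. After a PBS wash, cells got 5 μg/mL LysoTracker green DND-26, MitoTracker green FM or ER-Tracker green for 30 min at 37 °C, then were washed again. Confocal imaging used 488 nm excitation, 515 ± 10 nm (tracker) or >580 nm (bacteriochlorin) emission, and a 63× water objective.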
# HeLa [5] = test: Cellular uptake in human HeLa cells assessed as localization to endoplasmic reticulum at 1 uM after 24 hrs by confocal fluorescence microscopy; assay type: ADME, cell-based; how it was run: as §1
# HeLa [6] = test: Cellular uptake in human HeLa cells assessed as localization to mitochondria at 1 uM after 24 hrs by confocal fluorescence microscopy; assay type: ADME, cell-based; how it was run: as §1
SMILES,Drug uptake (HeLa [1]) [nmol/mg],CC50 (HeLa [2]) [nM],logP ([3]; read-out: logP),Drug uptake (HeLa [4]),Drug uptake (HeLa [5]),Drug uptake (HeLa [6]),logP [3]
CC1(C)Cc2cc3[nH]c(cc4nc(cc5[nH]c(cc1n2)cc5C(=O)O)CC4(C)C)cc3C(=O)O,0.72,4000,1.4,–,–,–,–
CC1(C)Cc2cc3[nH]c(cc4nc(cc5[nH]c(cc1n2)cc5C(=O)NCCN)CC4(C)C)cc3C(=O)NCCN,7.7,3000,-0.5,Active,–,–,–
CC1(C)Cc2cc3[nH]c(cc4nc(cc5[nH]c(cc1n2)cc5CN(CCO)CCO)CC4(C)C)cc3CN(CCO)CCO,8.2,100,2.3,Active,Active,–,–
COCCOCCOCCOCCNCc1cc(CNCCOCCOCCOCCOC)cc(-c2c3nc(cc4[nH]c(cc4-c4ccc(C)cc4)c(OC)c4nc(cc5[nH]c2cc5-c2ccc(C)cc2)C(C)(C)C4)C(C)(C)C3)c1,3.9,500,≥ 2.2,–,–,–,–
COCCC(CCOC)c1cc2cc3nc(cc4[nH]c(cc5nc(cc1[nH]2)CC5(C)C)cc4C(CCOC)CCOC)CC3(C)C,11.7,–,≥ 2.5,–,–,–,–
CC1(C)Cc2cc3[nH]c(cc4nc(cc5[nH]c(cc1n2)cc5-c1cc(OCCO)cc(OCCO)c1)CC4(C)C)cc3-c1cc(OCCO)cc(OCCO)c1,10.4,15,≥ 2.2,–,–,–,–
CC1(C)Cc2cc3[nH]c(cc4nc(cc5[nH]c(cc1n2)cc5-c1cc(O)cc(O)c1)CC4(C)C)cc3-c1cc(O)cc(O)c1,13.5,80,≥ 2.5,–,Active,Active,–
CC1(C)Cc2cc3[nH]c(cc4nc(cc5[nH]c(cc1n2)cc5C#CC[N+](C)(C)C)CC4(C)C)cc3C#CC[N+](C)(C)C.[Cl-].[Cl-],8.2,2000,0.9,–,–,–,–
CC1(C)Cc2cc3[nH]c(cc4nc(cc5[nH]c(cc1n2)cc5C(=O)N(CCN)CCN)CC4(C)C)cc3C(=O)N(CCN)CCN,1.8,800,-1.4,–,–,–,–
CC1(C)Cc2cc3[nH]c(cc4nc(cc5[nH]c(cc1n2)cc5C(=O)N1CC[N+](C)(C)CC1)CC4(C)C)cc3C(=O)N1CC[N+](C)(C)CC1.[Cl-].[Cl-],1.8,800,–,–,–,–,-1
CC1(C)Cc2cc3[nH]c(cc4nc(cc5[nH]c(cc1n2)cc5C(=O)/C=C/c1cc(O)cc(O)c1)CC4(C)C)cc3C(=O)/C=C/c1cc(O)cc(O)c1,1.8,200,≥ 1.8,–,–,–,–
COCCN(CCOC)C(=O)c1cc2cc3nc(cc4[nH]c(cc5nc(cc1[nH]2)CC5(C)C)cc4C(=O)N(CCOC)CCOC)CC3(C)C,15,60,≥ 1.9,–,–,–,–
